The record followed here is ChEMBL document CHEMBL4052588, “Design of a Biased Potent Small Molecule Inhibitor of the Bromodomain and PHD Finger-Containing (BRPF) Proteins Suitable for Cellular and in Vivo Studies” (J Med Chem, 2017).

What is called Cmax is the highest concentration seen after dosing. The term ΔTm denotes the shift of the melting midpoint relative to a reference. What is called IC50 is the point on the concentration scale where inhibition reaches its midpoint. A low value points to greater potency.

Where only a bound is given, the exact number is not on record here.

Data set [1] is described as follows: Cmax in CD-1 mouse blood at 3 mg/kg, po. The format is ADME, organism-based. Also noted: dose 3 mg/kg, route oral. As to conditions: whole blood. An outline of the steps:
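Female CD-1 mice (n = 3), single dosing: intravenous 1.0 mg/kg, or oral 3.0 mg/kg given as a suspension. Blood levels were followed over time to derive clearance, volume of distribution, elimination half-life, Cmax, Tmax, AUC0−∞, oral bioavailability and fraction absorbed.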

Data set [2] has as its target T1, Bromodomain and PHD finger-containing protein 3 (Homo sapiens) (UniProt Q9ULD4).
T1 sequence (whole entry): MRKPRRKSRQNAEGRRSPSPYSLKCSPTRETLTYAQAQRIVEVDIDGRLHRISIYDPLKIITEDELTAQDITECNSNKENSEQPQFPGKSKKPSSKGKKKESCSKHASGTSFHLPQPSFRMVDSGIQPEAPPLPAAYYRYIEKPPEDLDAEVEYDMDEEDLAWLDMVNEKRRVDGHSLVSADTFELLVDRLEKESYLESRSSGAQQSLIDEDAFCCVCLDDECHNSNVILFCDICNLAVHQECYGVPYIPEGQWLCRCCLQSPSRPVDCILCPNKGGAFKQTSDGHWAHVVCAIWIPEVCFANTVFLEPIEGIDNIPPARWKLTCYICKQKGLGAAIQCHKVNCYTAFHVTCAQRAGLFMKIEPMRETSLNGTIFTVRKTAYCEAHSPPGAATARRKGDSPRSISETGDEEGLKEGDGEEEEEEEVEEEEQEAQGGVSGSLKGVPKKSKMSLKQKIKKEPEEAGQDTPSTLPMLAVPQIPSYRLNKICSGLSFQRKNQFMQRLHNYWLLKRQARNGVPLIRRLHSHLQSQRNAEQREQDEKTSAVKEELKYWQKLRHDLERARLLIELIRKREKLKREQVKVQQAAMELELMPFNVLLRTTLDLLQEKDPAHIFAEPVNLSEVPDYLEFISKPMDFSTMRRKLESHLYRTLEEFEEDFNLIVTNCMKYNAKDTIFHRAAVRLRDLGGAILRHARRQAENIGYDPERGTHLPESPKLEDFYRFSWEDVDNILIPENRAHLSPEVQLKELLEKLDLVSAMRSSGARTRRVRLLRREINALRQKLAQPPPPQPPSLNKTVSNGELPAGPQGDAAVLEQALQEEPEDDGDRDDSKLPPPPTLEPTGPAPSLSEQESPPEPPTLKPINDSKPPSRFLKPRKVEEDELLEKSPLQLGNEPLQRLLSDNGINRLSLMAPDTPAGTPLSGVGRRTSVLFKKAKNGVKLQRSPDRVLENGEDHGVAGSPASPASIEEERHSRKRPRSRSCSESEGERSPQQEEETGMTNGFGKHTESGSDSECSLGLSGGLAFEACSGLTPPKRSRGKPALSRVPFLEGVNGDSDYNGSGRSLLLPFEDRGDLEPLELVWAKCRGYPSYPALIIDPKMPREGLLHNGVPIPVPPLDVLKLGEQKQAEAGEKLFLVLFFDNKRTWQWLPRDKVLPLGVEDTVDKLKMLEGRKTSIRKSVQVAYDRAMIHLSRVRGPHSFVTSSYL

For data set [3], the target named is T2, Bromodomain-containing protein 1 (Homo sapiens) (UniProt O95696).
T2 sequence (whole entry): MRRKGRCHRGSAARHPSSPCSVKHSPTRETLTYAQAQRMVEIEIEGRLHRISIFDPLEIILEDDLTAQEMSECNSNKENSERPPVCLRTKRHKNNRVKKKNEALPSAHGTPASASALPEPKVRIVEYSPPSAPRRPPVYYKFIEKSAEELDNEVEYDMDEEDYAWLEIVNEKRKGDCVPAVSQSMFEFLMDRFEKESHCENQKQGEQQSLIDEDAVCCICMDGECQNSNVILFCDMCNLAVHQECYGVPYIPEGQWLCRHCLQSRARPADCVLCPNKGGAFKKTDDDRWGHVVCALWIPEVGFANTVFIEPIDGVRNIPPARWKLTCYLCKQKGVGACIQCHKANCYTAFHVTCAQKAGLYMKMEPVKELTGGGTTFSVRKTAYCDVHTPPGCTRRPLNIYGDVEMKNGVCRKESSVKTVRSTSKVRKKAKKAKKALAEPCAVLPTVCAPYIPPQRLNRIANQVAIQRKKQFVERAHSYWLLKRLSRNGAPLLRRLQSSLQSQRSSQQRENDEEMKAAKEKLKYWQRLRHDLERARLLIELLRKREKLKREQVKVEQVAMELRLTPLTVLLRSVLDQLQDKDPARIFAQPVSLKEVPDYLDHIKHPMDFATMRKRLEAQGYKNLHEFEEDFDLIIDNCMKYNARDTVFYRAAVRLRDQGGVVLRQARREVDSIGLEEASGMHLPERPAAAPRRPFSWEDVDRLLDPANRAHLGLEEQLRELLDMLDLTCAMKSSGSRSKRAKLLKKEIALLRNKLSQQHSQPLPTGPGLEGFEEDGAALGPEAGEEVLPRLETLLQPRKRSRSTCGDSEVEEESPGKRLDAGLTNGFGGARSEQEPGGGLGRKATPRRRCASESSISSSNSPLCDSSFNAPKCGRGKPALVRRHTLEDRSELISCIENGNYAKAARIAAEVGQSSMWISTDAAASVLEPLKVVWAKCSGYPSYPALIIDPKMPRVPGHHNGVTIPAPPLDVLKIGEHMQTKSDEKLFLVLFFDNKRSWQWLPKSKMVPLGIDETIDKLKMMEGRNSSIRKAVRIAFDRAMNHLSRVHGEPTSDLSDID

The target of data set [4] is Bromodomain-containing protein 7 (Homo sapiens, UniProt Q9NPI1). Nature of the data set: Inhibition of human BRD7 expressed in Escherichia coli BL21 after 1 hr by BROMOscan assay.
The target in data set [5] is T3, Bromodomain-containing protein 9 (Homo sapiens, UniProt Q9H8M2).
T3 sequence (Q9H8M2 whole entry): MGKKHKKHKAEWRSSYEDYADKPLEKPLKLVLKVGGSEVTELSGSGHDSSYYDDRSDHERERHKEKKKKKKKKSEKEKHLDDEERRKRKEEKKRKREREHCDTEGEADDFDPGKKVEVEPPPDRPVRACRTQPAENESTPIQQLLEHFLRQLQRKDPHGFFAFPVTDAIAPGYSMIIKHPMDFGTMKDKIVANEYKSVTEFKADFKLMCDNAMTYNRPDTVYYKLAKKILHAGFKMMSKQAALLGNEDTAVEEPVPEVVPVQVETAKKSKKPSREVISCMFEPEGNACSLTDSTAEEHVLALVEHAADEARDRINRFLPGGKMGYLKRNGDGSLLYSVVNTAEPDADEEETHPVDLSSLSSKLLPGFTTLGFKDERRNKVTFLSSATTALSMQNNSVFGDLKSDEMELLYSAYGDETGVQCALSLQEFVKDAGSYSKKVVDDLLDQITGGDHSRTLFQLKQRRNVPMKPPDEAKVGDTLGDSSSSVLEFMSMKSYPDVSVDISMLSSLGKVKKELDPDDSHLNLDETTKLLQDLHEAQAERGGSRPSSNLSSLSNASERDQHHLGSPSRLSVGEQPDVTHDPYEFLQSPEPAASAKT
Nature of the data set: Inhibition of human His tagged BRD9 incubated for 30 mins followed by addition of biotinylated peptide and further incubation for 30 mins measured by AlphaScreen assay. On the technique in general: Bead proximity is the source of the signal in Alpha formats.

Chain of Bromodomain-containing protein 7 (Q9NPI1 whole entry): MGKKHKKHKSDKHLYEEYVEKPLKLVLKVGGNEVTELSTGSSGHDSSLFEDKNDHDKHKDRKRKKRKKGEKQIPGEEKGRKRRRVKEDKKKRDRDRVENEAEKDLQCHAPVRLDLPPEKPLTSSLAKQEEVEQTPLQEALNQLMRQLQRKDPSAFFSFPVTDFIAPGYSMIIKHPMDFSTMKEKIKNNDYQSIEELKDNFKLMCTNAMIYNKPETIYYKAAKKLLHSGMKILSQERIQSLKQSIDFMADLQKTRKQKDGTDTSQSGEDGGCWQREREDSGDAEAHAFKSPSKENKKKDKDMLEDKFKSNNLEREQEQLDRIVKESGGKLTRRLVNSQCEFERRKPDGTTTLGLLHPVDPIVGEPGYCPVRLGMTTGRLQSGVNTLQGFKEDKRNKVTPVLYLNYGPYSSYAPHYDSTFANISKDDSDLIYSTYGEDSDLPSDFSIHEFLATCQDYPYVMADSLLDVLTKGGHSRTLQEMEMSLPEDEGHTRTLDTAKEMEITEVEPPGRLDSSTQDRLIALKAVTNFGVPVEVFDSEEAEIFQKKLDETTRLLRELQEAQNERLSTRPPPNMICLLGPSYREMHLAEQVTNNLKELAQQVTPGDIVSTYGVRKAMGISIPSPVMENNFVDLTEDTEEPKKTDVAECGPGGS

Molecule `Cc1cc2cc(NS(=O)(=O)c3ccc(C#N)cc3)ccc2n(C)c1=O` registered a Cmax in data set [1] of 4 µM. Further, the ΔTm in data set [2] was determined as 4.5 °C; in data set [3], 5.1 °C. For the same molecule, the IC50 amounted to 0.082 µM in data set [4] and 1.1 µM in data set [5].
`CCc1cc2cc(NS(=O)(=O)c3ccc(C#N)cc3)ccc2n(CC)c1=O`: the IC50 in data set [4] was over 100 µM; in data set [5] it was over 20 µM.
`Cc1cc(C#N)ccc1S(=O)(=O)Nc1ccc2c(ccc(=O)n2C)c1`: the results for the ΔTm in data set [2] and in data set [3] were 2.4 °C and 3.4 °C, respectively.
